We go through twelve molecules from ChEMBL document CHEMBL1157203, “Synthesis and cytotoxic activity of gamma-aryl substituted alpha-alkylidene-gamma-lactones and alpha-alkylidene-gamma-lactams” (Bioorg Med Chem, 2008).

Type in all cases: functional, cell-based
One experiment has as its system HL-60. Kind of experiment: Cytotoxicity against human HL60 cells after 48 hrs by MTT assay. An outline of the steps: (§1)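 HL-60 (promyelocytic) and NALM-6 (lymphoblastic) cells grown in RPMI 1640 with 10% heat-inactivated FBS, streptomycin and penicillin, 37 °C, 5% CO2. Exponentially growing cells seeded at 8×10^3/well. Compounds prepared fresh from DMSO stocks and tested at 10^-7 to 10^-3 M for 46 h, then MTT 2 h. Formazan dissolved in 20% SDS/50% DMF pH 4.7, absorbance 562 and 630 nm. IC50 taken from concentration-response curves, means of at least 6 repeats ± SD.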

For the next experiment, the system named is L1210. Put plainly: Cytotoxicity against mouse L1210 cells after 48 hrs by tetrazolium dye method.
The subject of another experiment is NALM-6. Put plainly: Cytotoxicity against human NALM6 cells after 48 hrs by MTT assay. The gist of the method:
as §1
Background: Tetrazolium dyes change colour on reduction, which living cells bring about.

Molecules are shown by their SMILES. Where “and” joins values, the source holds several entries; their conditions need not be identical. Identical values can stand only once. Some results are limits rather than exact numbers.

The IC50 is the midpoint of a concentration-inhibition curve. As to `C=C1CC(c2ccccc2)N(C)C1=O` (configuration not stated), the IC50 in the experiment with HL-60 (Homo sapiens, HL-60, 48 h) was 989 µM; in the experiment with L1210 (Mus musculus, L1210, 48 h), more than 50 µM; in the experiment with NALM-6 (Homo sapiens, NALM-6, 48 h), 553 µM.
In the case of `C=C1C(=O)OC(c2ccc(Br)cc2)C1C` (configuration not stated), the IC50 in the experiment with HL-60 (hl-60) was 41.8 µM and 5.05 µM; with L1210 (l1210), 7.5 µM and 1.55 µM.
`C=C1C(=O)OC(c2ccc(OC)cc2)C1C` (configuration not stated): the half-maximal inhibitory concentration (IC50) with HL-60 (hl-60) is 37.9 µM and 5.69 µM; with L1210 (l1210), 14.2 µM and 3.65 µM; in the experiment on NALM-6 (nalm-6) it was 38.6 µM and 5.23 µM.
With `C=C1CC(c2ccc(Br)cc2)N(C)C1=O` (configuration not stated), the IC50 was 220 µM in the experiment with HL-60 (Homo sapiens, HL-60, 48 h); more than 50 µM in the experiment with L1210 (Mus musculus, L1210, 48 h); 141 µM with NALM-6 (Homo sapiens, NALM-6, 48 h).
Regarding `C=C1CC(c2ccc(Br)cc2)OC1=O` (configuration not stated), the IC50 with HL-60 (Homo sapiens, HL-60, 48 h) amounted to 20.3 µM; with L1210 (Mus musculus, L1210, 48 h), 1.3 µM; with NALM-6 (Homo sapiens, NALM-6, 48 h), 85.3 µM.
For `CC(C)/C=C1\CC(c2ccccc2)N(C)C1=O` (configuration not stated), in that order: 81.3 µM, more than 50 µM and 351 µM.
Taken in the same sequence, the figures for `C=C1CC(c2ccc(OC)cc2)N(C)C1=O` (configuration not stated) were 611 µM, more than 50 µM and 523 µM.
As to `C=C1CC(c2cccc3ccccc23)OC1=O` (configuration not stated), the IC50 with HL-60 (Homo sapiens, HL-60, 48 h) worked out at 4.42 µM; with L1210 (Mus musculus, L1210, 48 h), 4.3 µM; with NALM-6 (Homo sapiens, NALM-6, 48 h), 3.86 µM.
For `CC(C)/C=C1/CC(c2ccccc2)OC1=O` (configuration not stated), in that order: 159 µM, more than 50 µM and 483 µM.
Regarding `C=C1C(=O)OC(c2ccccc2)C1C` (configuration not stated), the IC50 was 8.97 µM in the experiment on HL-60 (Homo sapiens, HL-60, 48 h); 8.97 µM with HL-60 (hl-60); 4 µM and 28 µM in the experiment on L1210 (l1210); 7.91 µM in the experiment on NALM-6 (Homo sapiens, NALM-6, 48 h); 7.91 µM with NALM-6 (nalm-6).
Take `O=C1OC(c2ccccc2)C/C1=C\c1ccccc1` (configuration not stated): the IC50 with HL-60 (Homo sapiens, HL-60, 48 h) was more than 1000 µM; in the experiment with L1210 (Mus musculus, L1210, 48 h), more than 50 µM; with NALM-6 (Homo sapiens, NALM-6, 48 h) it was 497 µM.
Turning to `C=C1CC(c2ccccc2)OC1=O` (configuration not stated), the IC50 turned out to be 36.9 µM with HL-60 (Homo sapiens, HL-60, 48 h); 1.4 µM in the experiment with L1210 (Mus musculus, L1210, 48 h); 9.13 µM in the experiment on NALM-6 (Homo sapiens, NALM-6, 48 h).
